target: Bcl-xL (Homo sapiens, UniProt Q07817); type: binding; conditions: global SORTCERY ranks re-indexed from 1 to 19 for the 19 chosen sequences
How it was run: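 Incubated with Myc-tagged Bcl-xL in 50 mM Tris, 100 mM NaCl, pH 8.0, 1 mg/ml BSA for 2 h at room temperature. Stained with anti-HA/anti-Myc, then APC/PE secondaries, at 4 °C. Sorted into 12 gates and deep-sequenced (Phred >0.95). Global ranking optimised by Monte Carlo, with bootstrap uncertainty.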

Bcl-xL, sequence (Q07817 whole entry): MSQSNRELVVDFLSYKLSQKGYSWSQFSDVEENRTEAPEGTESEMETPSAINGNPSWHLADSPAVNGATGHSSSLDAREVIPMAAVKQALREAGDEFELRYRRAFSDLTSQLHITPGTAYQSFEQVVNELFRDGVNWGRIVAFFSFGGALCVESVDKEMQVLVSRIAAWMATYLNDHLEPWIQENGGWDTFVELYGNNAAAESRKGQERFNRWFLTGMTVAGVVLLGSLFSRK

Row | reindexed ranking | Sequence
1 | 4 | VAQELRRYGDEY
2 | 5 | IGAQFGRFADDF
3 | 17 | VGAQFHRFANDF
4 | 16 | YAQEIGRNGDEF
5 | 14 | FGAQLGRVASDF

Second part, the sequence before the results:

Row | Sequence | reindexed ranking
6 | FGAQLNRIAEDF | 6
7 | VAQELRRIGDEV | 9
8 | AGAQLHRFADDY | 12
9 | IGAQLRRMADDV | 7
10 | AAQELRRYGDEY | 8
11 | VGAQLRRIADDV | 1
12 | YAQELQRYGDET | 13
13 | YGAQLDRYAQDF | 10
